hERG rescue – hERG rescue from dofetilide block, primary screen, cell-based, CHO-hERG, FluxOR thallium flux, dofetilide IC70; Voltage-gated inwardly rectifying potassium channel KCNH2 (Homo sapiens), Q12809; activation (rescue from dofetilide block), less the hit threshold, % at 10 µM; 310,000 tested, 0.51% active; dofetilide IC70 present;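 active = activation above the mean of controls blocked by dofetilide plus 5 SD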;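 note: thallium influx through hERG after potassium depolarization seen as dye fluorescence rise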
KCNK9 inh – KCNK9 potassium channel inhibitors, primary screen, HEK293 cells, thallium flux; 310,000 tested, 1.2% active; B-score at 10 µM; AID 488922, 2010; FluxOR thallium flux fluorescence; active compounds read low;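 active = ratio B-score over 3 SD below the library mean, with starting fluorescence within 5 SD of its mean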;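 note: negative B-score means less thallium flux so channel inhibition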
KCNQ1 inh – inhibitors of human KCNQ1 channel, primary screen, cell-based, thallium flux, high-throughput; Potassium voltage-gated channel subfamily KQT member 1 (Homo sapiens), P51787; CHO-K1 KCNQ1, FluxOR thallium flux fluorescence; active compounds read high; B-score at 10 µM; 310,000 tested, 1.3% active;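 active = compounds whose thallium flux B-score, printed positive for inhibition, exceeds three library SD while starting fluorescence stays within three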;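 note: channel opened by potassium depolarization with thallium stimulus after 20 min compound exposure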
Target sequence (P51787 whole entry, looked up): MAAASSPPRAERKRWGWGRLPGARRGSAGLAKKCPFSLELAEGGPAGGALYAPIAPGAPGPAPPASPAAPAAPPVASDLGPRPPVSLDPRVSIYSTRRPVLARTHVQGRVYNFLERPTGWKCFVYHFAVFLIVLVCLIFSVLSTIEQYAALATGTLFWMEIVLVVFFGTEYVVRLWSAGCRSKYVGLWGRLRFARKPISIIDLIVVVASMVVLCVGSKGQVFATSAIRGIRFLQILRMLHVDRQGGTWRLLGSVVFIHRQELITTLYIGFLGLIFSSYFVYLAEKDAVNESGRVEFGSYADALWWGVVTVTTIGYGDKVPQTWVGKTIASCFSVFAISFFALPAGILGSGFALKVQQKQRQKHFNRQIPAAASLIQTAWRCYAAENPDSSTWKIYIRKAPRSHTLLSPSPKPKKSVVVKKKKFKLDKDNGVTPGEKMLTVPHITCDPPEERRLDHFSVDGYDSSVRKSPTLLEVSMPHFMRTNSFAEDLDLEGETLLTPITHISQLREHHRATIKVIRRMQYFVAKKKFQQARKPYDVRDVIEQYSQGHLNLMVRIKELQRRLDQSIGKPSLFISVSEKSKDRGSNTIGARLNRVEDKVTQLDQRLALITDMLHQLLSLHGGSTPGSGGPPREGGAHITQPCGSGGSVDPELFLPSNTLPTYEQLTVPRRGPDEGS
KCNQ1 act – potentiators or activators of KCNQ1 channel, primary screen, cell-based, thallium flux, high-throughput | CHO-K1 KCNQ1, thallium flux FluxOR fluorescence; active compounds read high | Potassium voltage-gated channel subfamily KQT member 1 (Homo sapiens), P51787 | AID 2648, 2010 | B-score at 10 µM | 310,000 tested, 0.35% active;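 active = fluorescence ratio B-score, a plate-corrected score, at least three library SD, with initial intensity B-score within 5 SD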
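Test system: CHO-K1 cells stably expressing KCNQ1 / Medium: assay buffer / Also added: depolarizing K+/Tl+ stimulus, K2SO4 and Tl2SO4 each 12.5 mM in 5x stock / Incubation: 90 min dye loading and 20 min compound exposure, both at room temperature / Signal: thallium influx via FluxOR fluorescence, kinetic imaging / Evaluation: B score of baseline-normalized fluorescence ratio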
KCNK3 inh – human KCNK3 channel inhibitors, primary screen, CHO cells, FluxOR thallium flux, B-score; 340,000 tested, 0.84% active; FluxOR fluorescence; active compounds read low; B-score at 10 µM;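 active = B-score under library mean minus 4 SD, starting fluorescence ratio at most library mean plus 5 SD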;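 note: more negative B-score means stronger inhibition of thallium flux through KCNK3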
KCNK3 confirm – retest of human KCNK3 channel inhibitors, confirmation, CHO cells, FluxOR thallium flux, triplicate; shares compounds with KCNK3 inh; FluxOR fluorescence; 0% buffer, 100% carvedilol maximal block; ratio percent of control, % at 10 µM; 2,400 tested, 99% active;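 active = ratio percent of control, averaged over triplicates, above buffer control mean plus 5 SD, cut at about 64% in these data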;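 note: ratio is the fluorescence rise from min to max over baseline after thallium stimulus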
KCNK3 noninduced – thallium flux inhibition in non-induced cells, primary screen, counter-screen for KCNK3 inhibitor project, cell-based, non-induced KCNK3 line, FluxOR thallium, triplicate | shares compounds with KCNK3 inh | non-induced KCNK3 parental cells; active compounds read low | thallium flux ratio (lower = more inhibition) at 10 µM | 2,400 tested, 40% active | AID 651747, 2012;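 active = thallium flux ratio, averaged over three wells, more than 5 SD below the buffer control mean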;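 note: host cells are CHO cells without KCNK3 induction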
Of the large screens only hits and unclear results are named; the others gave an inactive call (follow-up assays come after a bar, where shown). Compounds with a hit are over-represented: about 3.1% of the library has one in this group of screens.

Cc1ccc(Nc2c(-c3ccccc3O)nc3cnccn23)cc1	KCNK3 inh -9.2 | KCNK3 confirm 115 | KCNK3 noninduced 0.13
CC(NC(=S)NC1CCCCC1)c1ccccc1 (stereo not given)	none
Cc1ccc(N2C(=O)c3ccccc3C2Nc2ccc(S(=O)(=O)N3CCOCC3)cc2)nc1 (stereo not given)	none
CS(=O)(=O)N(CC(=O)N1CCc2ccccc2C1)c1cccc([N+](=O)[O-])c1	none
Oc1ccc(Br)cc1-c1nc2cnccn2c1NC1CCCC1	KCNK3 inh -8.82 | KCNK3 confirm 131.0 | KCNK3 noninduced inactive
COc1ccc(/C=N/NC(=O)c2c(-c3ccccc3)noc2C)cc1	none
O=C(OCc1nc(-c2ccccc2)oc1COC(=O)c1ccco1)c1ccco1	KCNK3 inh -9.08 | KCNK3 confirm 101.7 | KCNK3 noninduced inactive
Cc1ccc(Cl)cc1N1CCN(C(=O)c2ccc(CN3CCOCC3)cc2)CC1	none
Cc1cc(-c2ccc(C)c(S(=O)(=O)N3CCN(c4ccc([N+](=O)[O-])cc4)CC3)c2)on1	none
Cc1cc(C)n(-c2nc3ccccc3nc2Nc2ccc(CC(=O)O)cc2)n1	none
O=C(NN1C(=O)/C(=C/c2ccc(O)cc2)SC1=S)c1ccccc1O	none
CN(C)C=Nc1ccc2nc3c(cc2c1)[nH]c1ccccc13	none
Cc1noc(C)c1COc1ccccc1C(=O)NCc1ccccc1Cl	KCNK3 inh -8.8 | KCNK3 confirm 105 | KCNK3 noninduced inactive
CC(=NNC(=O)c1ccc(NS(=O)(=O)c2cccs2)cc1)c1ccc(OCC(N)=O)cc1	none (no result: hERG rescue, KCNK9 inh, KCNQ1 inh, KCNQ1 act)
CC(=O)Nc1ccc(N(C(=O)CNC(=O)c2cccs2)C(C(=O)NC(C)(C)C)c2ccccc2)cc1 (stereo not given)	none
COCCOc1nc2c(c(=O)n(C)c(=O)n2C)n1Cc1cccc(OC)c1	KCNK3 inh -11 | KCNK3 confirm 66.0 | KCNK3 noninduced inactive
COc1ccc(OC)c(Nc2nc(-c3cccs3)cs2)c1	KCNK3 inh -9.1 | KCNK3 confirm 90 | KCNK3 noninduced inactive
CCC(C(=O)NCCc1c[nH]c2ccc(C)cc12)c1ccccc1 (stereo not given)	KCNK9 inh -7.8, KCNK3 inh -8.8 | KCNK3 confirm 110 | KCNK3 noninduced inactive
COc1ccc(/C(C)=N/NC(=O)c2ccccc2OCc2ccccc2)c(OC)c1	none
CCc1ccc(NC(=O)N(CCCN2CCOCC2)C(C)c2cc3cccc(OC)c3o2)cc1 (stereo not given)	KCNK3 inh -8.83 | KCNK3 confirm 118.0 | KCNK3 noninduced inactive
CCOc1cc(C(=S)N2CCOCC2)ccc1OC(=O)c1ccccc1	KCNK3 inh -8.9 | KCNK3 confirm 92 | KCNK3 noninduced inactive
CC(C)C1N=C(c2ccc3c(c2)OCO3)CC(c2ccccc2O)N1 (stereo not given)	none
Cc1ccc(Cl)cc1N1CCN(C(=O)c2ccccc2SCC(=O)N2CCCC2)CC1	none (no result: hERG rescue, KCNK9 inh, KCNQ1 inh, KCNQ1 act)
O=C(Cc1cccc(NC(=O)C2CCCN(C(=O)C3CCCCC3)C2)c1)Nc1ccc(C(=O)N2CCOCC2)cc1 (stereo not given)	none (no result: hERG rescue, KCNK9 inh, KCNQ1 inh, KCNQ1 act)
Nc1ccc(Cl)c(-c2nc3ncccc3o2)c1	KCNK3 inh -11.3 | KCNK3 confirm 88.0 | KCNK3 noninduced inactive
CCOC(=O)C1=C(C)N=C2c3ccccc3C(=O)C2C1c1ccccc1 (stereo not given)	KCNK3 inh -8.9 | KCNK3 confirm 102 | KCNK3 noninduced inactive
Cc1ccc(NC(=O)CN2C(=O)NC(C)(CC(C)C)C2=O)cc1F (stereo not given)	none (no result: hERG rescue, KCNK9 inh, KCNQ1 inh, KCNQ1 act)

Assay outcomes deposited in PubChem BioAssay by Johns Hopkins Ion Channel Center.
